As a reminder, the GI50 is the concentration at which growth is held to half of that of the control.

Series [1] is described as follows: Antiproliferative activity against human UACC62 cells assessed as growth inhibition after 48 hrs by SRB assay. Format: functional. The following applies: UACC-62, 48 h. In a few lines: (§1)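 Cells exposed 48 h at 37 °C, 5% CO2 to 0.25, 2.5, 25 and 250 µg/mL in DMSO/RPMI (final DMSO 0.1%); doxorubicin standard at 0.025–25 µg/mL. Plates fixed with 50% TCA before (T0) and after treatment; protein content read by sulforhodamine B at 540 nm. GI50 (µM) from nonlinear regression of concentration–response curves; triplicate.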

In a further series the test system is K562. The experiment in a line: Antiproliferative activity against human K562 cells assessed as growth inhibition after 48 hrs by SRB assay. Format: functional. The following applies: K562, 48 h. A digest of the protocol: as §1
In general terms: Sulforhodamine B stains cellular protein and so reports cell mass.

The test system of a further series is MCF7. The experiment in a line: Antiproliferative activity against human MCF7 cells assessed as growth inhibition after 48 hrs by SRB assay. The following applies: MCF7, 48 h. The format is functional. In a few lines: as §1
The test system of a further series is HT-29. In words: Antiproliferative activity against human HT-29 cells assessed as growth inhibition after 48 hrs by SRB assay. Format: functional. The following applies: HT-29, 48 h. In a few lines: as §1
Series [2] is described as follows: Antiproliferative activity against human PC3 cells assessed as growth inhibition after 48 hrs by SRB assay. Format: functional. Conditions: PC-3, 48 h. A digest of the protocol: as §1
In series [3] the test system is 786-0. In words: Antiproliferative activity against human 786-0 cells assessed as growth inhibition after 48 hrs by SRB assay. The format is functional. Conditions: 786-0, 48 h. In a few lines:
as §1

Another series deals with NCI-H460. The experiment in a line: Antiproliferative activity against human NCI-H460 cells assessed as growth inhibition after 48 hrs by SRB assay. The format is functional. Conditions: NCI-H460, 48 h. In a few lines:
as §1

The test system of a further series is U-251. The experiment in a line: Antiproliferative activity against human U251 cells assessed as growth inhibition after 48 hrs by SRB assay. The format is functional. Conditions: U-251, 48 h. In a few lines: as §1
Series [4] can be described thus: Antiproliferative activity against human HaCaT cells assessed as growth inhibition after 48 hrs by SRB assay. Format: cell-based. In a few lines: as §1
Series [5] can be described thus: Antiproliferative activity against human NCI-ADR-RES cells assessed as growth inhibition after 48 hrs by SRB assay. Format: functional. In a few lines:
as §1

For series [6], the system named is 786-0. In words: Cell cycle arrest in human 786-0 cells assessed as accumulation at Sub G1 phase at 1.25 nM after 24 hrs by propidium iodide based flow cytometric analysis (reference value: 3.0 +/- 0.7%). The format is functional.
Series [7] deals with 786-0. The experiment in a line: Cell cycle arrest in human 786-0 cells assessed as accumulation at G2/M phase at 1.25 nM after 24 hrs by propidium iodide based flow cytometric analysis (reference value: 35.7 +/- 0.9%). The format is functional. (In general: Flow cytometry measures light scatter and fluorescence of single cells or particles in a stream.)
In series [8] the test system is 786-0. The experiment in a line: Cell cycle arrest in human 786-0 cells assessed as reduction in G1 phase at 1.25 nM after 24 hrs by propidium iodide based flow cytometric analysis (reference value: 46.7 +/- 0.8%). Format: functional. On the set-up: scale not given: the % may be the effect or the level left.
Series [9] has as its system 786-0. The experiment in a line: Cell cycle arrest in human 786-0 cells assessed as accumulation at S phase at 1.25 nM after 24 hrs by propidium iodide based flow cytometric analysis (reference value: 14.6 +/- 1.3%). The format is functional.
Series [10] in a line: Antitumor activity against mouse EAT implanted in Balb/C mouse assessed as change in paw volume at 3 mg/kg, ip administered on day 3 post tumor inoculation measured on day 6 by plethysmometer analysis (reference value: 86.1 +/- 5.7%). The format is functional.
Series [11] in a line: Antitumor activity against mouse EAT implanted in Balb/C mouse assessed as change in paw volume at 3 mg/kg, ip administered on day 3 post tumor inoculation measured on day 3 by plethysmometer analysis (reference value: 40.2 +/- 7.0%). Format: functional.
The nature of series [12]: Antitumor activity against mouse EAT implanted in Balb/C mouse assessed as change in paw volume at 3 mg/kg, ip administered on day 3 post tumor inoculation measured on day 15 by plethysmometer analysis (reference value: 166.5 +/- 6.0%). Format: functional.
The nature of series [13]: Antitumor activity against mouse EAT implanted in Balb/C mouse assessed as change in paw volume at 3 mg/kg, ip administered on day 3 post tumor inoculation measured on day 12 by plethysmometer analysis (reference value: 125.5 +/- 7.5%). Format: functional.
The nature of series [14]: Antitumor activity against mouse EAT implanted in Balb/C mouse assessed as change in paw volume at 3 mg/kg, ip administered on day 3 post tumor inoculation measured on day 9 by plethysmometer analysis (reference value: 95.5 +/- 5.2%). The format is functional.
Series [15] is described as follows: Antitumor activity against mouse EAT implanted in Balb/C mouse assessed as change in paw volume at 40 mg/kg, po administered on day 3 post tumor inoculation measured on day 3 by plethysmometer analysis (reference value: 40.2 +/- 7.0%). Format: functional.
Series [16] can be described thus: Antitumor activity against mouse EAT implanted in Balb/C mouse assessed as change in paw volume at 40 mg/kg, po administered on day 3 post tumor inoculation measured on day 6 by plethysmometer analysis (reference value: 86.1 +/- 5.7%). The format is functional.
Series [17] is described as follows: Antitumor activity against mouse EAT implanted in Balb/C mouse assessed as change in paw volume at 40 mg/kg, po administered on day 3 post tumor inoculation measured on day 15 by plethysmometer analysis (reference value: 166.5 +/- 6.0%). The format is functional.
A short description of series [18]: Antitumor activity against mouse EAT implanted in Balb/C mouse assessed as change in paw volume at 40 mg/kg, po administered on day 3 post tumor inoculation measured on day 12 by plethysmometer analysis (reference value: 125.5 +/- 7.5%). Format: functional.
Series [19] is described as follows: Antitumor activity against mouse EAT implanted in Balb/C mouse assessed as change in paw volume at 40 mg/kg, po administered on day 3 post tumor inoculation measured on day 9 by plethysmometer analysis (reference value: 95.5 +/- 5.2%). Format: functional.

`C=CCNC(=S)N/N=C/c1cccs1`: the GI50 in series [1] was over 100 µM; with K562, 6 µM; with MCF7 it was over 100 µM; in the series on HT-29 it was over 100 µM; in series [2], over 100 µM; in the series on 786-0 [3], 21.2 µM. Besides, the GI50 (in the series with NCI-H460; in the series on U-251; in series [5]) was over 100 µM in each case. The GI50 at 48 h in series [4] was over 100 µM.
As for `S=C(NCCc1ccccc1)N/N=C/c1cccs1`, the 50% growth inhibitory concentration (GI50) (in [1]; with K562; in the series on MCF7; in the series with HT-29; in series [2]; with 786-0 [3]) was over 100 µM each time. The GI50 (in the series with NCI-H460; with U-251; in series [5]) was over 100 µM each time. Also, the GI50 at 48 h in [4] is over 100 µM.
As for `S=C(N/N=C/c1cccs1)Nc1ccccc1`, the GI50 in series [1] is over 100 µM; with K562, 16.7 µM; with MCF7 it was 94.6 µM; in the series with HT-29, over 100 µM; in series [2] it was over 100 µM; in the series with 786-0 [3], 50.4 µM. In addition, the GI50 with NCI-H460 was over 100 µM; with U-251 it was 74.7 µM; in series [5] it was over 100 µM. For the same compound, in series [4], the GI50 at 48 h was over 100 µM.
`S=C(N/N=C/c1cccs1)Nc1cccc2ccccc12`: the GI50 is over 100 µM in series [1]; 1.8 µM with K562; over 100 µM with MCF7; over 100 µM in the series on HT-29; over 100 µM in [2]; 15.2 µM with 786-0 [3]. Besides, the results for the GI50 (in the series with NCI-H460; in the series with U-251; in series [5]) were over 100 µM, 12.7 µM and 6.6 µM, respectively. For the same compound, in [4], the GI50 at 48 h was found to be 82.4 µM.
On to `S=C(N/N=C/c1cccs1)Nc1cccnc1`, for which the GI50 is over 100 µM in series [1]; 16.4 µM with K562; over 100 µM with MCF7; over 100 µM in the series on HT-29; over 100 µM in series [2]; 5.6 µM in the series with 786-0 [3]. The GI50 in the series with NCI-H460 was 45.9 µM; with U-251, 26 µM; in series [5] it was over 100 µM. Further, the GI50 at 48 h in [4] stood at 45.4 µM.
For the compound `Cc1ccc(NC(=S)N/N=C/c2cccs2)cc1`, the concentration for 50% growth inhibition (GI50) in series [1] was 16.8 µM; in the series with K562 it was under 0.9 µM; in the series with MCF7 it was 38.6 µM; in the series on HT-29, over 100 µM; in [2] it was 29.7 µM; with 786-0 [3], 19.5 µM. For the same compound, the GI50 in the series with NCI-H460 was 80.6 µM; with U-251 it was 12.6 µM; in series [5], 4.8 µM. In addition, the GI50 at 48 h in series [4] turned out to be 17.6 µM.
`S=C(N/N=C/c1cccs1)Nc1ccc(Cl)cc1`: the GI50 is 15.8 µM in series [1]; 2 µM in the series on K562; over 100 µM in the series on MCF7; over 100 µM in the series on HT-29; over 100 µM in [2]; 7.4 µM with 786-0 [3]. In addition, the GI50 with NCI-H460 was over 100 µM; in the series with U-251 it was 8.3 µM; in [5] it was 2.8 µM. Also, the GI50 at 48 h in series [4] is 14.7 µM.
Consider `COc1ccc(NC(=S)N/N=C/c2cccs2)cc1`, for which the GI50 in [1] was over 100 µM; in the series on K562, 1.7 µM; in the series with MCF7, over 100 µM; in the series with HT-29 it was over 100 µM; in series [2], over 100 µM; in the series on 786-0 [3] it was over 100 µM. Besides, the GI50 (in the series on NCI-H460; in the series with U-251; in series [5]) was over 100 µM throughout. The GI50 at 48 h in [4] was over 100 µM.
Take `CCc1ccc(NC(=S)N/N=C/c2cccs2)cc1`: the GI50 in series [1] was over 100 µM; in the series with K562, 1.6 µM; in the series with MCF7, over 100 µM; in the series on HT-29, over 100 µM; in series [2], over 100 µM; in the series with 786-0 [3], 82.6 µM. For the same compound, the GI50 (in the series on NCI-H460; in the series with U-251; in series [5]) was over 100 µM in each case. Besides, the GI50 at 48 h in [4] was found to be 17.6 µM.
Consider `COc1cc2c(c(OC)c1OC)-c1ccc(OC)c(=O)cc1[C@@H](NC(C)=O)CC2` [COLCHICINE], for which the Activity in the series with 786-0 [6] was 8.9%; in the series on 786-0 [7], 57.5%; in the series with 786-0 [8], 21.5%; in the series on 786-0 [9], 12.6%.
With `COc1cccc2c1C(=O)c1c(O)c3c(c(O)c1C2=O)C[C@@](O)(C(=O)CO)C[C@@H]3O[C@H]1C[C@H](N)[C@H](O)[C@H](C)O1` [DOXORUBICIN], the GI50 in [1] was 0.05 µM; with K562, under 0.046 µM; with MCF7, under 0.046 µM; in the series on HT-29 it was 0.3 µM; in series [2], 0.13 µM; in the series on 786-0 [3], under 0.046 µM. For the same compound, the figures for the GI50 (in the series with NCI-H460; with U-251; in series [5]) were under 0.046 µM, under 0.046 µM and 0.21 µM, respectively. Moreover, the Activity is listed as 55.6% in series [10]; 43.7% in [11]; 97.9% in series [12]; 39.6% in [13]; 69.8% in [14]. Further, the GI50 at 48 h in series [4] is under 0.046 µM.
Turning to `CN1C(C(=O)Nc2ccccn2)=C(O)c2ccccc2S1(=O)=O` [PIROXICAM], the Activity in [15] is reported as 42.2%; in series [16], 57.2%; in series [17], 47.3%; in [18], 34.9%; in series [19] it was 52.3%.

(Values after ChEMBL document CHEMBL3734720, “Synthesis of thiophene-thiosemicarbazone derivatives and evaluation of their in vitro and in vivo antitumor activities” (Eur J Med Chem, 2015).)
